Each block holds one molecule with its values, some of them ahead of it.
Experiments:
[1] = tested on: ANO 2; type: cell-based, rat; conditions: for Effect on ANO 2 current density (channel activation): bath application of 20 µM TFP or 50 µM J-8 for 10–70 min
Procedure, shortened: (§1)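 HEK 293 cells transiently transfected with rat ANO with C-terminal YFP tag; cells of similar YFP intensity recorded whole-cell. Bath (mM): 150 CsCl, 10 HEPES, 10 EGTA, pH 7.4. Pipette: 150 mM Cl−, 10 mM HEDTA, 10 mM HEPES, pH 7.0, free Ca2+ 0.7–62 µM. Ramps −80 to +80 mV (1 s), every 15 s from 2 min after breakthrough; current density in pA/pF.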

[2] = tested on: ANO 1; type: cell-based, rat; conditions: for Effect on ANO 1 current density (channel activation): bath application of 20 µM TFP or 50 µM J-8 for 10–70 min
Procedure, shortened: as §1

[3] = biological target: CaM (Bos taurus, UniProt P62157); test: Badan fluorescence peptide-binding assay with CaM; conditions: 3 µM peptide, 1.5 µM CaM, free Ca2+ 0.007 to 10 µM
[4] = biological target: Badan-labeled ANO 2 RCBM peptide, mutant m15,20 (rat); test: other fluorescence titration
[5] = biological target: Badan-labeled ANO 2 RCBM peptide, mutant m2,6 (rat); test: other fluorescence titration
[6] = biological target: Badan-labeled ANO 1 RCBM peptide, mutant m2,6 (rat); test: other fluorescence titration
[7] = biological target: Badan-labeled ANO 1 RCBM peptide, mutant m15,20 (rat); test: other fluorescence titration

Molecule: NCCCCCCCCNS(=O)(=O)c1cccc2c(I)cccc12 [J-8]
Effect on ANO 2 current density (channel activation) [1]: did not significantly reduce
Effect on ANO 1 current density (channel activation) [2]: did not significantly reduce

Molecule: CN1CCN(CCCN2c3ccccc3Sc3ccc(C(F)(F)F)cc32)CC1 [TFP, trifluoperazine]
Effect on ANO 2 current density (channel activation) [1]: did not significantly reduce
Effect on ANO 1 current density (channel activation) [2]: did not significantly reduce

Molecule: CN[C@@H]1C[C@H]2O[C@@](C)([C@@H]1OC)n1c3ccccc3c3c4c(c5c6ccccc6n2c5c31)C(=O)NC4 [staurosporine]
Effect on ANO 2 channel activation or inactivation ([1]; 0.2–2 µM, 5–50 min, applied to the bath solution, 18 cells, unpublished data): did not detect any effect
Effect on ANO 1 channel activation or inactivation ([2]; 0.2–2 µM, 5–50 min, applied to the bath solution, 6 cells, unpublished data): did not detect any effect

CaM binding of Badan-labeled peptide (Ca2+-dependent change of emission spectra) [3]: completely abolished CaM binding
Molecule: RKLEYEEEASYGVFYKEQPIDEVRK [ANO ctrl]

EC50 of free Ca^2+ for CaM binding [4]: 0.6 µM
EC50 of free Ca^2+ for CaM binding [5]: 6 µM
EC50 of free Ca^2+ for CaM binding [6]: 12 µM
EC50 of free Ca^2+ for CaM binding [7]: 15.2 µM
Molecule: wild-type calmodulin (wt CaM), purchased (from UniProt P0DP23 1-149) (natural protein)
